Assay outcomes from PubChem BioAssay.
Yeast growth inh: yeast BB579 growth reduction in restrictive medium; S. cerevisiae BB579 growth, OD615, 48 h; 0.51% of 140,000 active; AID 804; inhibition, % at 10 µM;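 active = inhibition above a set limit, 3 SD over the mean compound inhibition, cut at about 44% in these data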
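System: Saccharomyces cerevisiae DeaD strain BB579, replicative lifespan model yeast | Buffer or medium: Restrictive glucose-based CSMM-D medium | Times: 4 h preincubation and 48 h exposure at 30 °C | Detection: OD615 turbidity measurement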
Yeast life ext: extends the lifespan of yeast; S. cerevisiae growth with nicotinamide, OD615; deaD strain in restrictive glucose medium; inhibition of the nicotinamide effect, % at 10 µM; 0.68% of 130,000 active; AID 775;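 active = inhibition above a set limit, placed 3 SD over the median of all compounds, cut at about 26% in these data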
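System: DeaD-strain S. cerevisiae / Buffer or medium: CSMM-D, restrictive glucose (dextrose) synthetic minimal medium / Probe or stimulus: nicotinamide, 1.5 mM, co-present with compound / Compound: one concentration, 10 µM, DMSO 0.25% / Incubation: 48 h compound exposure at 30 °C, humidified / Technique: optical density (absorbance) at 615 nm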
RAM network inh: blocks the yeast RAM network; S. cerevisiae dse1pr::URA3 reporter, 5-FOA growth OD615, 2 d; analog-sensitive cbk1-as2 kinase mutant strain; inhibition, % at 50 µM; 1.8% of 190,000 active; AID 868;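 active = inhibition above a set limit, 3 SD over mean compound inhibition, cut at about 8.4% in these data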;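 note: inhibition rescues growth on 5-FOA so higher OD means more RAM inhibition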
Each line names hits and unclear results; the compound was inactive in the other large screens. This is a sample that favours compounds with a hit; in the whole collection about 2.6% have one here.

Cc1ccc(Cl)c(OC(=O)c2nn(C(C)C)c(=O)c3ccccc23)c1	RAM network inh 10
O=C(CN1C(=O)CSc2ccc(S(=O)(=O)N3CCOCC3)cc21)NCc1cccnc1	none (no result: Yeast growth inh, Yeast life ext)
CCOC(=O)N1CCC(NC(=O)c2cc3c(=O)[nH]c4ccccc4c3n2C)CC1	none (no result: Yeast growth inh, Yeast life ext)
Cn1cc(/C=C2\SC(=O)NC2=S)c2ccccc21	RAM network inh 10 (no result: Yeast growth inh, Yeast life ext)
CN1CCN(NC(=S)Nc2ccc(OC(F)F)cc2)CC1	none (no result: Yeast growth inh, Yeast life ext)
COc1cc(OC)cc(-c2nnc(SCc3c(F)cccc3Cl)o2)c1	RAM network inh 8.9
COc1cc(C2Nc3cccc4cccc(c34)N2)cc(OC)c1O	RAM network inh 9.3
O=C1c2cccc3c([N+](=O)[O-])ccc(c23)C(=O)N1c1ccc(Cl)cn1	Yeast life ext 33
O=C(Nc1ccc(Cl)c(S(=O)(=O)Nc2ccccc2Cl)c1)c1cccs1	none
CCN1C(=O)c2cccc3c(NS(=O)(=O)c4ccc(NC(C)=O)cc4)ccc1c23	none
COc1cc(-c2nnc(SCC(=O)OC3CCCCC3)o2)cc(OC)c1OC	RAM network inh 9.0
Cc1ccc(NC(=O)COC(=O)c2cc(Cl)ccc2[N+](=O)[O-])c(C)c1	none
CCC(=O)Nc1ccccc1C(=O)OC(c1ccccc1)c1ccccc1	none
Cc1ccc2nc(-c3cccc(NS(C)(=O)=O)c3)cc(-c3ccccc3)c2c1	none
Cc1ccc(C(c2nnnn2C(C)(C)C)N(Cc2ccco2)Cc2cccs2)cc1 (stereo unspecified)	none
COc1ccc(NC(=S)Nn2cnnc2)cc1OC	none (no result: Yeast growth inh, Yeast life ext)
CCn1c(SCC(=O)Nc2sc3c(c2C#N)CCCC3)nnc1-c1ccncc1	RAM network inh 10.7 (no result: Yeast life ext)
CC(=O)n1cc(C(C[N+](=O)[O-])SCCN)c2ccccc21 (stereo unspecified)	Yeast growth inh 73
O=C(COc1ccccc1)Nc1ccc(OC(F)(F)C(F)F)c(NC(=O)COc2ccccc2)c1	RAM network inh 9.8
O=C(CNc1cccc2ccccc12)N/N=C/c1ccc(C(=O)O)cc1	RAM network inh 10.5
CCN(CC)c1ccc(-c2n[nH]c(=S)n2-c2ccccc2)cc1	none (no result: Yeast growth inh, Yeast life ext)
COc1ccc(NC(=O)c2ccc(-c3ccc([N+](=O)[O-])cc3)o2)cc1	none (no result: Yeast growth inh, Yeast life ext)
CC(C)c1nnc(NC(=O)CSc2nnc(NC(=O)c3c(F)cccc3F)s2)s1	RAM network inh 10 (no result: Yeast growth inh, Yeast life ext)
COc1ccccc1-n1cc(CN2CCN(C3CCCCC3)C(CCO)C2)cn1 (stereo unspecified)	none (no result: Yeast growth inh, Yeast life ext)
Cc1cc2ccccc2c(=O)[nH]1	none
O=C(CNc1cc(S(=O)(=O)N2CCOCC2)ccc1N1CCCC1)N1CCc2ccccc21	none (no result: Yeast growth inh, Yeast life ext)
C=CC[n+]1c(-c2ccc(Cl)cc2Cl)csc1Nc1c(C)n(C)n(-c2ccccc2)c1=O	none (no result: Yeast growth inh, Yeast life ext)
CC(=O)NC1C(=O)N=C(SC(C)C(=O)Nc2cccc(Cl)c2)NC1=O (stereo unspecified)	none (no result: Yeast growth inh, Yeast life ext)
O=C(O)c1ccccc1C(=O)NNc1cccc(Cl)n1	none (no result: Yeast growth inh, Yeast life ext)
CC1(C)CCCN(C(=O)N2c3ccccc3Sc3ccccc32)C1	RAM network inh 11
O=C(Oc1cc(Cl)ccc1Cl)c1ccc(N2CCOCC2)c([N+](=O)[O-])c1	none
Cn1cccc1CC(=O)NNC(=S)Nc1ccc(Cl)cc1Cl	none
O=C1OC(c2ccccc2)=C/C1=C/N1CCCCC1	none
CC1(c2ccccc2Cl)NC(=O)N(CC(=O)Nc2ccc3c(c2)OCO3)C1=O (stereo unspecified)	none (no result: Yeast growth inh, Yeast life ext)
CCNc1sc(C(=O)OCC)c(N)c1C#N	none (no result: Yeast growth inh, Yeast life ext)
O=C(N/N=C/c1c(O)n(-c2ccccc2Cl)c(=O)c2ccccc12)C1COc2ccccc2O1 (stereo unspecified)	none
O=c1[nH]c(NC2CCCCC2)c([N+](=O)[O-])c(=O)[nH]1	none
O=C(CCNc1n[nH]c(=O)[nH]c1=O)N/N=C/c1ccc(C(F)(F)F)cc1	none (no result: Yeast growth inh, Yeast life ext)
N#Cc1c(N)nc2c3c(sc(=N)c2c1N)NC(=O)CC3c1c(F)cccc1Cl (stereo unspecified)	RAM network inh 8.8
O=C(CN1CCCC1)N1c2ccccc2Sc2ccccc21	none
OC(COCCOc1ccc(Br)cc1)CN1CCCCC1 (stereo unspecified)	none
O=C(NC1CCCCCC1)c1cc(S(=O)(=O)N2CCCCC2)ccc1N1CCOCC1	none (no result: Yeast growth inh, Yeast life ext)
O=C(c1cccs1)N1CCN(Cc2ccccc2[N+](=O)[O-])CC1	none
CCOc1ccc(NC(=O)C(C)Oc2ccccc2C(=O)Nc2ccc(C)c(Cl)c2)cc1 (stereo unspecified)	none
CC1=C(C)/C(=N\OS(=O)(=O)c2ccc(C)cc2)C=CC1=O	Yeast growth inh 99
COc1ccccc1NS(=O)(=O)c1cc([N+](=O)[O-])ccc1N/N=C/c1c[nH]c2ccccc12	RAM network inh 10
Cc1cc2nc(/N=C(\N)NC(=O)N3c4ccccc4Sc4ccccc43)nc(C)c2cc1C	none
CC(C)CCN1CCN(Cc2nc3c(s2)CCCC3)CC1CCO (stereo unspecified)	none (no result: Yeast growth inh, Yeast life ext)
COc1ccccc1N/C(N)=N/c1nc(CSc2nc3ccccc3s2)cc(=O)[nH]1	none
COC(=O)c1cc(NC(=O)CN(c2cccc(OC)c2)S(=O)(=O)c2ccccc2)ccc1Cl	RAM network inh 8.9
COc1ccc(NC(=O)c2cccc(S(=O)(=O)Nc3ccc(Br)cc3)c2)cn1	none
COc1cc(C(=O)Nc2ccc(Br)cc2C(=O)c2cc(OC)c(OC)c(OC)c2)cc(OC)c1OC	none
O=C(Nc1ccccn1)c1c(O)c2cccc3c2n(c1=O)CCC3	none
CC(C)(C)C(=O)N1CCN(c2ccc(Cl)cc2[N+](=O)[O-])CC1	none
CCc1ccc(C(=O)OCC(=O)c2c(N)n(CC(C)C)c(=O)n(C)c2=O)cc1	none (no result: Yeast growth inh, Yeast life ext)
COc1ccc(Cl)cc1NC(=S)NCCC(c1ccccc1)c1ccccc1	none
O=C(C1=C[C@H](c2ccc3c(c2)OCO3)C[C@H](OCc2ccc(CO)cc2)O1)N1CCOCC1	RAM network inh 10 (no result: Yeast growth inh, Yeast life ext)
Clc1cc(Cl)c(OCc2nc(-c3ccccn3)no2)cc1Cl	RAM network inh 11
FC(F)(F)c1ccc(C2Nc3cccc4cccc(c34)N2)cc1	none (no result: Yeast growth inh, Yeast life ext)
Cc1cccc(SCC(=O)Nc2ccccc2[N+](=O)[O-])c1	none (no result: Yeast growth inh, Yeast life ext)
Cc1cc(NCCN2CCOCC2)n2nc(C)c(-c3ccccc3)c2n1	none
Cc1cc(NCCN2CCOCC2)n2ncc(-c3ccccc3)c2n1	Yeast life ext 42
CCOC(=O)C1(CC2CC2)CCN(C(=O)c2cccnc2C)CC1	none (no result: Yeast growth inh, Yeast life ext)
CC(C)(C)c1ccc(C(=O)NC(=S)Nn2cnnc2)cc1	none
COc1ccc(/C=C/C(=O)NC(=S)Nc2ccc(S(=O)(=O)Nc3ccc(OC)nn3)cc2)cc1	none
Cc1ccc(C(=O)NN2C(=O)/C(=C/c3cn(C)c4ccccc34)SC2=S)cc1	none
O=C(Cc1csc(NC(=O)c2ccc(F)cc2)n1)NO	none (no result: Yeast growth inh, Yeast life ext)
O=S(=O)(Nc1cccc2c1CCCC2)c1ccc(Cl)cc1	RAM network inh 9.2
COc1ccc(/C=N/NC(=O)c2ccoc2C)cc1O	none
CCOCc1c(C(=O)OCC(=O)Nc2ccc(C)c(S(=O)(=O)N(C)C)c2)oc2ccccc12	RAM network inh 8.7
O=C(N/N=C/c1cc(Br)ccc1O)C(c1ccncc1)N1CCOCC1 (stereo unspecified)	Yeast life ext 35
CCCCn1nnc(NC(=O)c2ccc(-c3ccccc3[N+](=O)[O-])o2)n1	none (no result: Yeast growth inh, Yeast life ext)
Cc1cccc(C(=O)NC(=S)NNC(=O)COc2ccc(Cl)cc2)c1	none (no result: Yeast growth inh, Yeast life ext)
Cc1ccc(CSCCNC(=O)/C=C/c2ccc(Cl)cc2)cc1	none
CCC(C)NS(=O)(=O)c1ccc(NS(=O)(=O)c2ccc(F)cc2)cc1 (stereo unspecified)	none
COc1ccc([N+](=O)[O-])cc1NC(=O)C(C)Sc1ccc(C)cc1 (stereo unspecified)	RAM network inh 9.2
COc1ccc(O)c(/C=N/n2c(-c3ccco3)csc2=Nc2cccnc2)c1	none
